Measurements gathered from unrelated publications.
Target: Serine/threonine-protein kinase 26 (STK26, Homo sapiens, UniProt Q9P289)

SMILES | test | conditions | quantity | value
C[C@H]1CCN(c2nccc(-c3cnn4ncccc34)n2)C1 | cell-free assay | 1 µM | remaining signal | 73%
Cc1noc([C@H]2C[C@@H](c3ccc(C(F)(F)F)cc3)CN(C(=O)N3CCS(=O)(=O)C3)C2)n1 | cell-free assay, competition with immobilised ligand | 1 µM | remaining binding | 74%
CN(CCCC(F)(F)F)c1nccc(-c2cnn3ncccc23)n1 | cell-free assay | 1 µM | remaining signal | 100%
Cn1c2c(c3ccccc31)C(C#N)C(C)(C)NC2=O (stereo not drawn) | thermal stability, DSF | 10 µM | ΔTm | 1.9 °C
c1cnn2ncc(-c3ccnc(N4CCC45COC5)n3)c2c1 | cell-free assay | 1 µM | remaining signal | 64%
COc1cc(/C=C/C(=O)CC(=O)/C=C/c2ccc(O)c(OC)c2)ccc1O | enzyme activity, inhibitor | 1 µM | activity vs control | 75%
COc1cc2ncnc(Nc3ccc(Oc4ccccc4)cc3C)c2cc1OC | enzyme activity, inhibitor | 1 µM | inhibition | -2%
N[C@@H]1CCN(c2nccc(-c3cnn4ncccc34)n2)C1 | cell-free assay | 1 µM | remaining signal | 100%
Nc1ncnc2occ(-c3ccc(NC(=O)Nc4cc(C(F)(F)F)ccc4F)cc3)c12 | cell-free assay, inhibitor | 20 µM | remaining signal | 2.6%
c1ccc(CNc2nc(N3CCOc4ccccc43)nc3c2CCCC3)cc1 | target engagement in cells, inhibitor, chemoproteomics | 20 mM | inhibition | 38.2%
O=C(NS(=O)(=O)c1ccc(NCC2CCOCC2)c([N+](=O)[O-])c1)c1ccc(N2CCN(Cc3ccc(C(F)(F)F)cc3-c3ccc(Cl)cc3)CC2)cc1Oc1cnc2[nH]ccc2c1 | cell-free assay, competition with immobilised ligand | 1 µM | remaining binding | 72%
CC1CCCN1c1nccc(-c2cnn3ncccc23)n1 (stereo not drawn) | cell-free assay | 1 µM | remaining signal | 100%
Cn1c2c(c3ccc(Cl)c(Cl)c31)C(C#N)C1(CCNCC1)NC2=O (racemic) | thermal stability, DSF | 10 µM | ΔTm | -0.5 °C
COc1cc(Cl)c(C(=O)N[C@@H](CN[C@H]2CC[C@@H](N)CC2)Cc2ccc(C#N)cc2)cc1-c1ccc(CN[C@H](C)c2ccc(C)cc2)o1 | enzyme activity, inhibitor | 1 µM | remaining activity | 94%
COc1cc(Nc2cnc(C#N)c(O[C@H](C)CN(C)C)n2)ncc1-c1cnn(C)c1 | enzyme activity, inhibitor, radiometric | 10 µM | remaining activity | 42%
Nc1nc(Nc2ccccc2)sc1C(=O)c1c(F)cccc1F | enzyme activity, inhibitor | 10 µM | remaining activity | 57%
O=C(NC[C@@H]1[C@H]2CN(C(=O)OCc3cc(C(F)(F)F)cc(C(F)(F)F)c3)C[C@@H]12)c1ccc2[nH]nnc2c1 | cell-free assay, competition with immobilised ligand | 1 µM | remaining binding | 76%
COc1cc(-c2cc(-c3ccc(N4CCNCC4)cc3)cnc2N)cc(OC)c1OC | enzyme activity, inhibitor | 1 µM | inhibition | 1%
CC1(C)NC(=O)c2[nH]c3c(Cl)c(Cl)ccc3c2C1C#N (stereo not drawn) | thermal stability, DSF | 10 µM | ΔTm | 2.4 °C
Nc1nc(NC2CCCCC2)sc1C(=O)c1ccccc1 | enzyme activity, inhibitor | 10 µM | remaining activity | 76%

SMILES | test | conditions | quantity | value
Cc1ccc(C(=O)Nc2ccc(CN3CCN(C)CC3)c(C(F)(F)F)c2)cc1C#Cc1cnc2cccnn12 | enzyme activity, inhibitor | 23.5 nM | remaining activity | 86%
CN(C(=O)c1ccccc1)c1cc(N(C)c2ccc3c(c2)CCc2ccc(C(=O)NCCN4CCOCC4)cc2C3=O)ccc1F | cell-free assay, competition with immobilised ligand | 1 µM | remaining binding | 78%
O=C1Nc2ccc(Cl)cc2C1=Cc1cc(Cl)c(O)c(Cl)c1 | cell-free assay | 0.5 µM | remaining signal | 101%
Cn1c2c(Cl)c(Cl)ccc2c2cc(N)[nH]c(=O)c21 | thermal stability, DSF | 10 µM | ΔTm | 1.5 °C
Cn1c(=O)n(-c2ccc(C(C)(C)C#N)cc2)c2c3cc(-c4cnc5ccccc5c4)ccc3ncc21 | enzyme activity, inhibitor | 10 µM | remaining activity | 100%
CS(=O)(=O)N1CCCC(NC(=O)[C@H](CCC2CCCCC2)NC(=O)c2ccc(CNc3ncnc4c3nnn4-c3ccccc3)cc2)C1 (stereo partly drawn) | cell-free assay, competition with immobilised ligand | 0.1 µM | remaining binding | 92%
O=C(NCCCNc1nc(Nc2cccc(NC(=O)N3CCCC3)c2)ncc1I)c1cccs1 | enzyme activity, inhibitor | 1 µM | inhibition | -93%
Cc1ccc(NC(=O)c2ccc(C)c(C(F)(F)F)c2)cc1C#Cc1nn(C2CCC(O)CC2)c2ncnc(N)c12 (stereo not drawn) | cell-free assay | 10 µM | remaining signal | 73%
O=C(Nc1ccc(Oc2ccc(F)cc2)cc1)N1CCc2ncccc2[C@H]1c1ccc(F)cc1 | cell-free assay, competition with immobilised ligand | 1 µM | remaining binding | 100%
O=C(Nc1cnn(-c2csc(C(=O)NC3COC3)c2)c1)Nc1ccccc1Cl | enzyme activity, inhibitor | 5 µM | remaining activity | 98.3%
O=C1NC(=O)c2cc(Nc3ccc(F)cc3)c(Nc3ccc(F)cc3)cc21 | cell-free assay | 0.5 µM | remaining signal | 99%
Cc1nccc(COC(=O)N2C[C@@H]3[C@@H](CNC(=O)c4ccc5[nH]nnc5c4)[C@@H]3C2)n1 | cell-free assay, competition with immobilised ligand | 1 µM | remaining binding | 77%
CC(C)(O)[C@H]1CC[C@H](Nc2ccc3ncc(-c4cccc(C(F)(F)F)c4)n3n2)CC1 | enzyme activity, inhibitor | 1 µM | remaining activity | 109%
CC(C)(C)c1nc2c(s1)c1nc(N)ncc1c1ccc(NS(=O)(=O)c3c(F)cccc3F)c(F)c12 | enzyme activity, inhibitor, radiometric | 1 µM | remaining activity | 98%
COc1cc(-c2cc(-c3ccc(N4CCNCC4)cc3)cnc2C)cc(OC)c1OC | enzyme activity, inhibitor | 0.1 µM | inhibition | 9%
CCC(=O)N[C@H]1CC[C@@H](C(=O)N(C)c2ccc(-c3nc4ccccc4o3)cc2)C1 | cell-free assay, competition with immobilised ligand | 1 µM | remaining binding | 76%
FC(F)(F)Oc1cccc(-c2cnc3ccc(-c4ccncc4)nn23)c1 | enzyme activity, inhibitor, radiometric | 5 µM | activity vs control | 87%
CN(C)c1nccc(-c2cnc3ncccn23)n1 | cell-free assay | 1 µM | remaining signal | 68%
CN(C)C1CCN(CC#Cc2nn(C3CCCC3)c3nc(NCc4ccccc4)ncc23)C1 (stereo not drawn) | enzyme activity, inhibitor, FRET | 1 µM | inhibition | 20%
